Measured values: ChEMBL document CHEMBL4715843, “NO-releasing STAT3 inhibitors suppress BRAF-mutant melanoma growth” (Eur J Med Chem, 2020)
Calls of active or inactive are those of the source. No cut-off for these calls is given here.

Columns and labels:
A-375 [1] = assay: Cell cycle arrest in human A-375 cells assessed as accumulation at S-phase at 10 uM measured after 24 hrs by […] (reference value: 33.6 to 33.7%); type: functional
[2] = molecular target: T1, Signal transducer and activator of transcription 3 (Homo sapiens, UniProt P40763); assay: Inhibition of STAT3 in human SB-590885-resistant 451Lu cells assessed as reduction in STAT3 transcriptional activity measured after 12 hrs by Dual-luciferase reporter gene assay
Procedure, shortened: (§1)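 Cells co-transfected with inducible STAT3-responsive firefly luciferase and constitutive Renilla luciferase constructs (40:1) using Lipofectamine 3000. After 48 h, dose series in DMSO vehicle applied for 12 h, followed by dual-luciferase readout. Firefly signal normalized to Renilla and compared with untreated cells. Run in triplicate; IC50 taken from dose–response curves.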

[3] = molecular target: T1, Signal transducer and activator of transcription 3; assay: Inhibition of STAT3 phosphorylation at Y705 residue in human SB-590885-sensitive 451Lu cells measured after 12 hrs by Western blot analysis; details: dose 10-25 µM
Procedure, shortened: (§2)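 451 Lu and MEL 1617 pairs, sensitive and resistant; resistant lines maintained in RPMI with 1 µM PLX4720. Treated with 10 and 25 µM for 12 h versus DMSO. Lysates (60 µg protein, 10% SDS-PAGE) immunoblotted for Ser727- and Tyr705-phospho-STAT3, total STAT3, total PAX3, with actin.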

[4] = molecular target: T1, Signal transducer and activator of transcription 3; assay: Inhibition of STAT3 phosphorylation at S727 residue in human SB-590885-resistant MEL1617 cells at 10 to 25 uM measured after 12 hrs by Western blot analysis; type: cell-based; details: dose 10-25 µM; procedure, shortened: as §2
[5] = molecular target: T1, Signal transducer and activator of transcription 3; assay: Displacement of FAM-labeled 5-GpYLPQTV-NH2 from recombinant GST-tagged STAT3 (unknown origin) preincubated for 30 mins followed by FAM-labeled 5-GpYLPQTV-NH2 addition and measured after 30 mins by fluorescence assay; details: for inhibition: time 60.0 min
Procedure, shortened: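 GST-STAT3 (2 µM) was bound to GST beads for 1 h at 4 °C in PBS with 0.1% β-mercaptoethanol, then washed. Bead slurry was incubated with compound dilutions (2.25% DMSO, duplicate) and FAM-GpYLPQTV-NH2 peptide. Resin was washed by vacuum filtration and fluorescence read at ex 485/em 535 nm. % displacement was set against the no-compound signal; two independent experiments.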

[6] = molecular target: T1, Signal transducer and activator of transcription 3; assay: Inhibition of STAT3 in human SB-590885-sensitive 451Lu cells assessed as reduction in STAT3 transcriptional activity measured after 12 hrs by Dual-luciferase reporter gene assay; procedure, shortened: as §1
MCF-10A = assay: Cytotoxicity against human MCF-10A cells assessed as inhibition of cell proliferation by MTS assay; type: cell-based; details: Homo sapiens, MCF-10A; read-out: IC50
[7] = molecular target: T1, Signal transducer and activator of transcription 3; assay: Inhibition of STAT3 in human SB-590885-sensitive MEL1617 cells assessed as reduction in PAX3 expression at 10 to 25 uM measured after 12 hrs by Western blot analysis; type: cell-based; details: dose 10-25 µM; procedure, shortened: as §2
[8] = molecular target: T1, Signal transducer and activator of transcription 3; assay: Inhibition of STAT3 phosphorylation at Y705 residue in human SB-590885-sensitive MEL1617 cells at 10 to 25 uM measured after 12 hrs by Western blot analysis; type: cell-based; details: dose 10-25 µM; procedure, shortened: as §2
A-375 [9] = assay: Down regulation of cyclin D1 expression in human A-375 cells measured after 24 hrs by Western blot analysis; type: functional, cell-based; details: dose 5-50 µM
Procedure, shortened: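 A375 cells were treated for one night with a dose range of inhibitor, lysed, and Cyclin D1 was detected by western blot.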

[10] = molecular target: T1, Signal transducer and activator of transcription 3; assay: Inhibition of STAT3 phosphorylation at S727 residue in human SB-590885-sensitive MEL1617 cells at 10 to 25 uM measured after 12 hrs by Western blot analysis; type: cell-based; details: dose 10-25 µM; procedure, shortened: as §2
[11] = molecular target: T1, Signal transducer and activator of transcription 3; assay: Inhibition of IRDY 700 oligonucleotide binding to STAT3 in human A-375 cell nuclear extract measured after overnight incubation by electrophoretic mobility shift assay; details: dose 10-25 µM
Procedure, shortened: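 A375 cells were treated overnight with inhibitor doses or DMSO in full RPMI. Nuclear extracts were prepared by low-salt lysis followed by high-salt extraction, with protease and phosphatase inhibitors. EMSA used 5 µg extract per reaction with IRDye 700 STAT3 consensus oligo; competitor and mutant oligos served as controls, and a STAT3-immunoprecipitated extract was included.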

MOLT-4 = assay: Anticancer activity against human MOLT-4 cells assessed as cell growth inhibition at 10 uM measured after 48 hrs by SRB assay relative to control; type: functional; details: read-out: GI
Procedure, shortened: (§3)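 NCI 60-cell-line screen. Cells in RPMI with 5% FBS were plated at 5,000–40,000 cells/well by doubling time and preincubated 24 h at 37 °C. Compound was added at a single 10 µM for 48 h, then cells were fixed with cold TCA (10% final) and stained with 0.4% SRB. Absorbance at 515 nm gave percent growth versus untreated control and time-zero cells.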

IGROV-1 = assay: Anticancer activity against human IGROV-1 cells assessed as cell growth inhibition at 10 uM measured after 48 hrs by SRB assay relative to control; type: functional; details: read-out: GI; procedure, shortened: as §3
[12] = molecular target: T1, Signal transducer and activator of transcription 3; assay: Inhibition of STAT3 in human SB-590885-resistant MEL1617 cells assessed as reduction in PAX3 expression at 10 to 25 uM measured after 12 hrs by Western blot analysis; type: cell-based; details: dose 10-25 µM; procedure, shortened: as §2
[13] = Antiproliferative activity against human SB-590885-resistant 451Lu cells assessed as reduction in cell viability measured after 48 hrs by MTS assay; type: functional; details: Homo sapiens, 451Lu, 48 h; read-out: IC50
Procedure, shortened: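 Melanoma lines were grown in RPMI-1640 with Glutamax at 37 °C and 5% CO2. The resistant 451 Lu-R and MEL 1617-R sublines were maintained with 1 µM PLX4720. Cells were incubated with vehicle or inhibitor over a dose range, and viability was read by MTS assay in triplicate.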

[14] = molecular target: T1, Signal transducer and activator of transcription 3; assay: Inhibition of STAT3 in human SB-590885-sensitive MEL1617 cells assessed as reduction in STAT3 transcriptional activity measured after 12 hrs by Dual-luciferase reporter gene assay; type: cell-based; procedure, shortened: as §1
[15] = Drug metabolism in pH 7.4 phosphate buffer assessed as nitric oxide release at 100 uM measured after 48 hrs by Griess reagent based colorimetric method
Procedure, shortened: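 Compound at 100 µM was held at room temperature in pH 7.4 phosphate buffer with 5 mM DTT and 2% DMSO for 2 or 48 h. Griess reagent was added, and after 30 min absorbance was read at 548 nm. NO release (mol NO/mol compound) was derived from a sodium nitrite calibration curve.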

[16] = molecular target: T1, Signal transducer and activator of transcription 3; assay: Inhibition of STAT3 in human SB-590885-resistant MEL1617 cells assessed as reduction in STAT3 transcriptional activity measured after 12 hrs by Dual-luciferase reporter gene assay; type: cell-based; procedure, shortened: as §1
[17] = molecular target: T1, Signal transducer and activator of transcription 3; assay: Inhibition of STAT3 phosphorylation at Y705 residue in human SB-590885-resistant 451Lu cells measured after 12 hrs by Western blot analysis; details: dose 10-25 µM; procedure, shortened: as §2
[18] = molecular target: Signal transducer and activator of transcription 5A (Homo sapiens) (UniProt P42229); assay: Inhibition of STAT5 phosphorylation at Y694 residues in human A-375 cells at 50 uM after 20 hrs by Western blotting analysis; type: cell-based
Procedure, shortened: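 A375 cells exposed to a dose range of inhibitor for 20 h (overnight), up to 50 µM; lysates immunoblotted for phospho-STAT1 Y701, phospho-STAT5 Y694 and phospho-STAT6 Y641, with actin and/or vinculin as loading controls.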

T1 sequence (P40763 whole entry): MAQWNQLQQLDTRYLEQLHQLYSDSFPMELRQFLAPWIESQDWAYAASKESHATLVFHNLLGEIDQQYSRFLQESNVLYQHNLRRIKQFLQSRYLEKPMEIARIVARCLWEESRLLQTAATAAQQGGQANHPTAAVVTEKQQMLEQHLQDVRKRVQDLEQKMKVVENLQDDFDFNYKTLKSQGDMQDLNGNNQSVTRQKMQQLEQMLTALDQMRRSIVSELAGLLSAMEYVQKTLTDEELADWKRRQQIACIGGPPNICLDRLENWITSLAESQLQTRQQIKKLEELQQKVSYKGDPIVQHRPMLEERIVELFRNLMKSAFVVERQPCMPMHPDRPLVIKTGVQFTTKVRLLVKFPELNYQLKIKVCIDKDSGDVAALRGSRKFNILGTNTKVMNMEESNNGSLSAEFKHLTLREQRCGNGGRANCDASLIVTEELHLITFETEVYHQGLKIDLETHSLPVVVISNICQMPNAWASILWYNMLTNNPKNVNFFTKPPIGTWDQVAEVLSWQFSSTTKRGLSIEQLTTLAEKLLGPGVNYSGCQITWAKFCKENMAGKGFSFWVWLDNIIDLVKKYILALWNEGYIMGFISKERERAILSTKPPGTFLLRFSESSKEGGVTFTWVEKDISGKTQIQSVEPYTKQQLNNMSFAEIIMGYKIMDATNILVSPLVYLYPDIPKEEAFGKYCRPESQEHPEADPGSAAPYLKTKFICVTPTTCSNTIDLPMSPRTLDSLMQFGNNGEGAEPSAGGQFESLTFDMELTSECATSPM
Signal transducer and activator of transcription 5A (Homo sapiens), sequence (P42229 whole entry): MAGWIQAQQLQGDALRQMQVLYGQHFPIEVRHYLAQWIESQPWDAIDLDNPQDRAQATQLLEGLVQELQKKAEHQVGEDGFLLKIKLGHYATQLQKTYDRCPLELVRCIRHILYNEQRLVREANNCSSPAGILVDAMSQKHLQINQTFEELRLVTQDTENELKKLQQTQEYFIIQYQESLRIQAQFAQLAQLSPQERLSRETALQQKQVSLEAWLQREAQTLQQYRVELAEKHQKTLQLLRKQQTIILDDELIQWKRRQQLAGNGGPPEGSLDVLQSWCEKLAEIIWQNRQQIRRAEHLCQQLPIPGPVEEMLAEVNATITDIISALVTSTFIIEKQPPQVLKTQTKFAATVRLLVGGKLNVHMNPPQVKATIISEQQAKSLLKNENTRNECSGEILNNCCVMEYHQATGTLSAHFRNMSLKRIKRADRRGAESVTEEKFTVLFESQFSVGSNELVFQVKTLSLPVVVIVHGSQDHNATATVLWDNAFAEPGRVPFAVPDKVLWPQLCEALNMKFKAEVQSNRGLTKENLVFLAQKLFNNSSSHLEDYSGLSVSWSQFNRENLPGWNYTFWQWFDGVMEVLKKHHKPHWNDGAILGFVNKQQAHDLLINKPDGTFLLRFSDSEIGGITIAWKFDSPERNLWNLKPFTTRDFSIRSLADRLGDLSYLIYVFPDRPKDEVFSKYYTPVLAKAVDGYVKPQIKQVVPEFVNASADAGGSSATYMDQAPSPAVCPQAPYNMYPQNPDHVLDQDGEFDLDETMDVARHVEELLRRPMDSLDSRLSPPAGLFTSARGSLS

Compound	Activity (A-375 [1]) [%]	IC50 [2] [µM]	inhibition [3]	inhibition [4]	IC50 [5] [nM]	inhibition [5]	IC50 [6] [µM]	IC50 (MCF-10A) [µM]	inhibition [7]	inhibition [8]	Activity (A-375 [9])	inhibition [10]	inhibition [11]	inhibition of growth at 10 µM (MOLT-4) [%]	inhibition of growth at 10 µM (IGROV-1) [%]	inhibition [12]	IC50 [13] [µM]	IC50 [14] [µM]	Drug metabolism [15] [%]	IC50 [16] [µM]	other results
C=CCn1c(SCC(=O)Nc2ccc(/C(C)=N\O)cc2)nnc1-c1cc(-c2ccc(Cl)cc2)nc2ccccc12	24.9	17	Dose-dependent effect	Active	250	Dose-dependent effect	7.9	92.9	Active	Active	Dose-dependent effect	Active	Dose-dependent effect	100	100	Active	47	21.4	30	15.6	inhibition [17]: Dose-dependent effect; inhibition [18]: inactive
C=CCn1c(SCC(=O)Nc2ccc(/C(C)=N\O)cc2)nnc1-c1cc(-c2ccccc2)nc2ccccc12	18.8	4.7	Dose-dependent effect	Active	320	Dose-dependent effect	6.3	100	Active	Active	Dose-dependent effect	Active	Dose-dependent effect	76	76	Active	7.8	10.3	30	9.9	inhibition [17]: Dose-dependent effect; inhibition [18]: inactive
